In ChEMBL document CHEMBL3352317, “Protective mechanisms of acacetin against D-galactosamine and lipopolysaccharide-induced fulminant hepatic failure in mice” (J Nat Prod, 2014):
Calls of active or inactive are those of the source. No cut-off for these calls is given here.

Key:
[1] = system: Mus musculus; assay: Hepatoprotective effect in GalN/LPS-induced ICR mouse FHF model assessed as serum TNF-alpha level at 100 mg/kg, ip administered 1 hr prior to GalN/LPS challenge measured after 6 hrs by ELISA (reference value: 605.8 +/- 96.8 pg/ml); assay type: functional; settings: route intraperitoneal
[2] = system: Mus musculus; assay: Hepatoprotective effect in GalN/LPS-induced ICR mouse FHF model assessed as survival rate at 100 mg/kg, ip administered 1 hr prior to GalN/LPS challenge measured after 24 hrs; assay type: functional; settings: route intraperitoneal
Procedure, shortened: (§1)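 Male 6-week-old ICR mice (24−26 g), fasted 18 h with water allowed. Vehicle (5% DMSO−saline) or drug suspended in it (25, 50, 100 mg/kg) given ip 1 h before ip GalN (800 mg/kg) plus LPS (40 μg/kg, E. coli O111:B4) in PBS. Survival was monitored over 24 h after the challenge. There were 10 mice per group.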

[3] = system: Mus musculus; assay: Induction of autophagic flux in GalN/LPS-induced ICR mouse FHF model assessed as […] in Beclin-1 protein expression at 100 mg/kg, ip administered 1 hr prior to GalN/LPS challenge measured after 6 hrs by Western blotting analysis relative to control; assay type: functional, organism-based; set-up: dose 100 mg/kg
Procedure, shortened: (§2)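 Livers from ICR mice given 100 mg/kg ip (5% DMSO−saline) 1 h before GalN 800 mg/kg/LPS 40 μg/kg, harvested at 6 h. Western blot: 20 μg liver homogenate protein (nuclear extracts for NF-κB), 10−17% SDS-PAGE, PVDF, blocked in 5% milk or BSA, primary antibody overnight at 4 °C, ECL detection; phospho versus total MAPKs; n = 8−10.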

[4] = system: Mus musculus; assay: Hepatoprotective effect in GalN/LPS-induced ICR mouse FHF model assessed as serum ALT level at 25 mg/kg, ip administered 1 hr prior to GalN/LPS challenge measured after 6 hrs by spectrophotometry (reference value: 618.4 +/- 43.7 U/L); assay type: functional; settings: route intraperitoneal
[5] = system: Mus musculus; assay: Toxicity in ICR mouse at 100 mg/kg, ip; assay type: organism-based; set-up: dose 100 mg/kg, route intraperitoneal; settings: in vivo
[6] = system: Mus musculus; assay: Hepatoprotective effect in GalN/LPS-induced ICR mouse FHF model assessed as reduction in p38 phosphorylation at 100 mg/kg, ip administered 1 hr prior to GalN/LPS challenge measured after 6 hrs by Western blotting analysis relative to control; assay type: functional, organism-based; set-up: dose 100 mg/kg; procedure, shortened: as §2
[7] = system: Mus musculus; assay: Effect on liver histology in GalN/LPS-induced ICR mouse FHF model assessed as inhibition of hepatocellular necrosis at 100 mg/kg, ip administered 1 hr prior to GalN/LPS challenge measured after 6 hrs by hematoxylin/eosin staining-based assay; assay type: functional, organism-based; set-up: dose 100 mg/kg
[8] = system: Mus musculus; assay: Effect serum ALT level in ICR mouse at 100 mg/kg, ip by spectrophotometry (reference value: 49.6 +/- 9.9 U/L); assay type: ADME, organism-based; set-up: dose 100 mg/kg, route intraperitoneal; settings: in vivo
[9] = system: Mus musculus; assay: Induction of autophagic flux in GalN/LPS-induced ICR mouse FHF model assessed as increase in autophagic vacuoles at 100 mg/kg, ip administered 1 hr prior to GalN/LPS challenge measured after 6 hrs by transmission electron microscopy relative to control; assay type: functional, organism-based; set-up: dose 100 mg/kg
Procedure, shortened: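 Mice given 100 mg/kg ip 1 h before GalN (800 mg/kg)/LPS (40 μg/kg); liver fixed at 6 h in 2.5% glutaraldehyde, 1% formaldehyde, 100 mM sodium phosphate pH 7.2; ultrathin 60−70 nm sections counterstained with uranyl acetate and lead citrate, autophagic vacuoles counted by transmission electron microscopy; n = 8−10.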

[10] = system: Mus musculus; assay: Induction of autophagic flux in GalN/LPS-induced ICR mouse FHF model assessed as increase in Atg-7 protein expression at 100 mg/kg, ip administered 1 hr prior to GalN/LPS challenge measured after 6 hrs by Western blotting analysis relative to control; assay type: functional, organism-based; set-up: dose 100 mg/kg; procedure, shortened: as §2
[11] = system: Mus musculus; assay: Hepatoprotective effect in GalN/LPS-induced ICR mouse FHF model assessed as reduction in TLR4 protein expression at 100 mg/kg, ip administered 1 hr prior to GalN/LPS challenge measured after 6 hrs by Western blotting analysis relative to control; assay type: functional, organism-based; set-up: dose 100 mg/kg; procedure, shortened: as §2
[12] = system: Mus musculus; assay: Effect on liver histology in ICR mouse at 100 mg/kg, ip after 6 hr by hematoxylin/eosin staining-based assay; settings: in vivo
[13] = system: Mus musculus; assay: Hepatoprotective effect in GalN/LPS-induced ICR mouse FHF model assessed as reduction in ERK phosphorylation at 100 mg/kg, ip administered 1 hr prior to GalN/LPS challenge measured after 6 hrs by Western blotting analysis relative to control; assay type: functional, organism-based; set-up: dose 100 mg/kg; procedure, shortened: as §2
[14] = system: Mus musculus; assay: Hepatoprotective effect in GalN/LPS-induced ICR mouse FHF model assessed as serum ALT level at 50 mg/kg, ip administered 1 hr prior to GalN/LPS challenge measured after 6 hrs by spectrophotometry (reference value: 618.4 +/- 43.7 U/L); assay type: functional; settings: route intraperitoneal
[15] = system: Mus musculus; assay: Hepatoprotective effect in GalN/LPS-induced ICR mouse FHF model assessed as serum ALT level at 100 mg/kg, ip administered 1 hr prior to GalN/LPS challenge measured after 6 hrs by spectrophotometry (reference value: 618.4 +/- 43.7 U/L); assay type: functional; settings: route intraperitoneal
[16] = system: Mus musculus; assay: Effect on serum TNF-alpha level in ICR mouse at 100 mg/kg, ip by ELISA (reference value: 14.1 +/- 1.1 pg/ml); assay type: ADME, organism-based; set-up: dose 100 mg/kg, route intraperitoneal; settings: in vivo
[17] = system: Mus musculus; assay: Hepatoprotective effect in GalN/LPS-induced ICR mouse FHF model assessed as serum TNF-alpha level at 100 mg/kg, ip administered 1 hr prior to GalN/LPS challenge measured after 6 hrs by ELISA (reference value: 78.9 +/- 14.9 pg/ml); assay type: functional; settings: route intraperitoneal
[18] = system: Mus musculus; assay: Induction of autophagic flux in GalN/LPS-induced ICR mouse FHF model assessed as increase in LC3-2 protein expression at 100 mg/kg, ip administered 1 hr prior to GalN/LPS challenge measured after 6 hrs by Western blotting analysis relative to control; assay type: functional, organism-based; set-up: dose 100 mg/kg; procedure, shortened: as §2
[19] = system: Mus musculus; assay: Induction of autophagic flux in GalN/LPS-induced ICR mouse FHF model assessed as reduction in p62 level at 100 mg/kg, ip administered 1 hr prior to GalN/LPS challenge measured after 6 hrs by Western blotting analysis relative to control; assay type: functional, organism-based; set-up: dose 100 mg/kg; procedure, shortened: as §2
[20] = system: Mus musculus; assay: Effect on liver histology in GalN/LPS-induced ICR mouse FHF model assessed as inhibition of multiple areas of portal inflammation at 100 mg/kg, ip administered 1 hr prior to GalN/LPS challenge measured after 6 hrs by hematoxylin/eosin staining-based assay; assay type: functional, organism-based; set-up: dose 100 mg/kg
[21] = system: Mus musculus; assay: Effect on liver histology in GalN/LPS-induced ICR mouse FHF model assessed as inhibition of increase in inflammatory cell infiltration at 100 mg/kg, ip administered 1 hr prior to GalN/LPS challenge measured after 6 hrs by hematoxylin/eosin staining-based assay; assay type: functional, organism-based; set-up: dose 100 mg/kg
[22] = system: Mus musculus; assay: Induction of autophagic flux in GalN/LPS-induced ICR mouse FHF model assessed as increase in Atg-5 protein expression at 100 mg/kg, ip administered 1 hr prior to GalN/LPS challenge measured after 6 hrs by Western blotting analysis relative to control; assay type: functional, organism-based; set-up: dose 100 mg/kg; procedure, shortened: as §2
[23] = system: Mus musculus; assay: Effect on serum IL-6 level in ICR mouse at 100 mg/kg, ip by ELISA (reference value: 96.7 +/- 4.9 pg/ml); assay type: ADME, organism-based; set-up: dose 100 mg/kg, route intraperitoneal; settings: in vivo
[24] = system: Mus musculus; assay: Hepatoprotective effect in GalN/LPS-induced ICR mouse FHF model assessed as reduction in JNK phosphorylation at 100 mg/kg, ip administered 1 hr prior to GalN/LPS challenge measured after 6 hrs by Western blotting analysis relative to control; assay type: functional, organism-based; set-up: dose 100 mg/kg; procedure, shortened: as §2
[25] = system: Mus musculus; assay: Hepatoprotective effect in ip dosed GalN/LPS-induced ICR mouse FHF model assessed as survival rate administered 1 hr prior to GalN/LPS challenge measured up to 24 hrs; assay type: functional, organism-based; procedure, shortened: as §1
[26] = system: Mus musculus; assay: Hepatoprotective effect in GalN/LPS-induced ICR mouse FHF model assessed as reduction in NF-kappaB protein expression at 100 mg/kg, ip administered 1 hr prior to GalN/LPS challenge measured after 6 hrs by Western blotting analysis relative to control; assay type: functional, organism-based; set-up: dose 100 mg/kg; procedure, shortened: as §2
[27] = system: Hepatocyte; assay: Hepatoprotective effect in primary hepatocytes (unknown origin); assay type: functional, cell-based

For `COc1ccc(-c2cc(=O)c3c(O)cc(O)cc3o2)cc1` [ACACETIN], the Activity [1] was 27.4 pg/mL, the survival at 100 mg/kg [2] was 80% and the Activity [3] was “inactive”. For the same compound, the Activity [4] was 520.1 U/L, the Activity [5] was “Non-toxic” and the Activity [6] was “Active”. The Activity [7] was “Active”, the Activity [8] was 64.4 U/L and the Activity [9] was “Active”. For the same compound, the Activity [10] was “Active”, the Activity [11] was “Active” and the Activity [12] was “Non-toxic”. The Activity [13] was “Active”, the Activity [14] was 395.6 U/L and the Activity [15] was 361.3 U/L. For the same compound, the Activity [16] was 13.1 pg/mL, the Activity [17] was 27.4 pg/mL and the Activity [18] was “Active”. For the same compound, the Activity [19] was “Active”, the Activity [20] was “Active” and the Activity [21] was “Active”. The Activity [22] was “Active”, the Activity [23] was 131 pg/mL and the Activity [24] was “Active”. For the same compound, the Survival [25] was “Dose-dependent effect”, the Activity [26] was “Active” and the Activity [27] was “Active”.
